Experiment [1] relates to MDA-MB-231. Briefly: Induction of apoptosis in human MDA-MB-231 cells assessed as early apoptotic cells at 6 uM measured after 48 hrs by Annexin V-FITC/propidium iodide staining based flow cytometric analysis (reference value: 1%). Format: functional. For orientation: In flow cytometry, cells or beads pass a laser one at a time.
The test system of experiment [2] is MDA-MB-231. Briefly: Induction of apoptosis in human MDA-MB-231 cells assessed as late apoptotic cells at 9 uM measured after 48 hrs in presence of cdc25c inhibitor, NSC663284 by AnnexinV-FITC/PI staining based flow cytometry (reference value: 8.3%). Format: functional.
In experiment [3] the test system is MCF7. Briefly: Inhibition of PI3K/AKT signalling pathway in human MCF7 cells assessed as downregulation of 85ap-PI3K expression at 1 to 4 uM measured after 48 hrs by Western blot analysis. The class given is cell-based. Particulars: dose 1-4 µM. Put shortly: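 After 48 h exposure to compound at several concentrations, cells collected and proteins extracted. SDS-PAGE on 5–15% gels, transfer to nitrocellulose, blocking 2 h in 5% nonfat milk in PBS/0.1% Tween 20, primary antibodies overnight at 4 °C, biotin-conjugated secondary 1 h. Detection on X-ray film; band densitometry.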

Experiment [4] deals with SW-620. Briefly: Antiproliferative activity against human SW-620 cells assessed as cell growth inhibition measured after 72 hrs by MTT assay. Format: functional, cell-based. Particulars: SW-620, 72 h. Summed up: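 Cells seeded at 3000 exponentially growing cells/well and incubated 12 h at 37 °C. Medium then replaced with fresh medium containing graded compound concentrations for 72 h; 5-FU positive control. MTT (5 mg/mL solution) added for 4 h, formazan dissolved in DMSO, absorbance read at 570 nm (reference 630 nm). Relative percentage inhibition of viable cells calculated; IC50 reported as mean ± standard deviation.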
(Formazan colour is commonly taken as a measure of viable cells.)

In experiment [5] the test system is MDA-MB-231. Briefly: Cell cycle arrest in human MDA-MB-231 cells assessed as accumulation at G2/M phase at 9 uM measured after 48 hrs by propidium iodide staining based flow cytometry (reference value: 15.46 %). The class given is functional.
In experiment [6] the test system is MCF7. Briefly: Cell cycle arrest in human MCF7 cells assessed as accumulation at G2/M phase at 4 uM measured after 48 hrs by propidium iodide staining based flow cytometry (reference value: 0.01 %). Format: functional.
Experiment [7] deals with MDA-MB-231. Briefly: Induction of apoptosis in human MDA-MB-231 cells assessed as early apoptotic cells at 3 uM measured after 48 hrs by Annexin V-FITC/propidium iodide staining based flow cytometric analysis (reference value: 1%). The class given is functional.
For experiment [8], the system named is MDA-MB-231. Briefly: Induction of apoptosis in human MDA-MB-231 cells assessed as increase in cleaved caspase 7 protein expression at 9 uM measured after 48 hrs in presence of cdc25c inhibitor, NSC663284 by western blot analysis. Format: functional, cell-based. Summed up:
(§1)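 Four arms per cell line: untreated, test compound, 0.3 µM NSC663284 alone, and combination. Proteins harvested after 48 h and resolved by SDS-PAGE on 5–15% gels, transferred to nitrocellulose. Blocked 2 h in milk/PBS-Tween, primary antibodies overnight at 4 °C, biotin-conjugated secondary. Read on X-ray film with densitometry.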
In general terms: Immunoblotting shows a protein as a band on a membrane.

Experiment [9] deals with MDA-MB-231. Briefly: Induction of apoptosis in human MDA-MB-231 cells assessed as increase in cleaved caspase 9 protein expression at 9 uM measured after 48 hrs in presence of cdc25c inhibitor, NSC663284 by western blot analysis. Format: functional, cell-based. Put shortly:
as §1

Experiment [10] has as its system MCF7. Briefly: Induction of apoptosis in human MCF7 cells assessed as increase in Bax to Bcl2 ratio at 1 to 4 uM measured after 48 hrs by western blot analysis. The class given is functional, cell-based. As to conditions: dose 1-4 µM. Summed up:
(§2)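 MCF-7 and MDA-MB-231 breast cancer cells treated 48 h with a concentration series, then lysed for protein. SDS-PAGE on 5–15% gels, transfer to nitrocellulose. Blocked 2 h in 5% nonfat milk/PBS-0.1% Tween 20, primary antibodies overnight at 4 °C, biotin-conjugated secondary 1 h. X-ray film detection with densitometric quantification.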

The test system of experiment [11] is MCF7. Briefly: Induction of G2/M phase cell cycle arrest in human MCF7 cells assessed as decrease in cyclinB1 protein expression at 1 to 4 uM measured after 48 hrs by western blot analysis. The class given is functional, cell-based. As to conditions: dose 1-4 µM. Summed up: (§3)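 Cells exposed to graded concentrations for 48 h, then proteins extracted. Run on SDS-PAGE (5–15% gels) and transferred to nitrocellulose. Blocked 2 h in 5% nonfat milk in PBS/0.1% Tween 20, primary antibody overnight at 4 °C, biotin-conjugated secondary 1 h. Visualized on X-ray film with densitometric quantitation; three independent experiments.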

The subject of experiment [12] is MDA-MB-231. Briefly: Induction of apoptosis in human MDA-MB-231 cells assessed as late apoptotic cells at 6 uM measured after 48 hrs by Annexin V-FITC/propidium iodide staining based flow cytometric analysis (reference value: 0.3%). The class given is functional.
The subject of experiment [13] is MCF7. Briefly: Induction of apoptosis in human MCF7 cells assessed as increase in cleaved caspase 7 protein expression at 1 to 4 uM measured after 48 hrs by western blot analysis. The class given is functional, cell-based. Particulars: dose 1-4 µM. Summed up: as §2
For experiment [14], the system named is MCF7. Briefly: Induction of apoptosis in human MCF7 cells assessed as increase in Noxa protein expression at 1 to 4 uM measured after 48 hrs by western blot analysis. Format: functional, cell-based. As to conditions: dose 1-4 µM. Summed up: as §2
The test system of experiment [15] is MDA-MB-231. Briefly: Induction of apoptosis in human MDA-MB-231 cells assessed as late apoptotic cells at 3 uM measured after 48 hrs by Annexin V-FITC/propidium iodide staining based flow cytometric analysis (reference value: 0.3%). Format: functional.
Experiment [16] relates to MDA-MB-231. Briefly: Cell cycle arrest in human MDA-MB-231 cells assessed as accumulation at G2/M phase at 3 uM measured after 48 hrs by propidium iodide staining based flow cytometry (reference value: 15.46 %). The class given is functional.
In experiment [17] the test system is MDA-MB-231. Briefly: Induction of apoptosis in human MDA-MB-231 cells assessed as late apoptotic cells at 9 uM measured after 48 hrs by Annexin V-FITC/propidium iodide staining based flow cytometric analysis (reference value: 0.3 %). The class given is functional.
Experiment [18] deals with MDA-MB-231. Briefly: Cell cycle arrest in human MDA-MB-231 cells assessed as accumulation of cells at G2/M phase at 9 uM in presence of cdc25c inhibitor, NSC663284 measured after 48 hrs by PI staining based flow cytometry. Format: functional. Summed up:
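Four arms (untreated, test compound alone, 0.3 NSC663284 alone, combination) applied to cells for 48 h. Cells were fixed in 70% ice-cold ethanol at 4 °C overnight and stained with RNase/PI for 30 min in the dark. G2/M fraction was read by flow cytometry.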

Experiment [19] concerns MCF7. Briefly: Potency index, ratio of 5-FU IC50 to test compound IC50 for anticancer activity against human MCF7 cells measured after 72 hrs by MTT assay. The class given is functional. Put shortly: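 MTT assay: 3000 exponentially growing cells per well, 12 h at 37 °C. Medium replaced with compound at a range of concentrations for 72 h. MTT (5 mg/mL stock) added for 4 h, formazan dissolved in DMSO. Absorbance read at 570 nm (reference 630 nm); percent inhibition gives IC50. Index is 5-FU IC50 divided by test-compound IC50.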

For experiment [20], the system named is MCF7. Briefly: Induction of DNA damage in human MCF7 cells assessed as increase in ATM protein expression at 1 to 4 uM measured after 48 hrs by western blot analysis. The class given is functional, cell-based. Particulars: dose 1-4 µM. Summed up:
as §3

Experiment [21] deals with MDA-MB-231. Briefly: Induction of apoptosis in human MDA-MB-231 cells assessed as early apoptotic cells at 9 uM measured after 48 hrs in presence of cdc25c inhibitor, NSC663284 by AnnexinV-FITC/PI staining based flow cytometry (reference value: 7.4%). The class given is functional.
Experiment [22] deals with MDA-MB-231. Briefly: Induction of apoptosis in human MDA-MB-231 cells assessed as increase in cleaved caspase 3 protein expression at 3 to 9 uM measured after 48 hrs by western blot analysis. Format: functional, cell-based. Particulars: dose 3-9 µM. Put shortly: as §2

Activity calls are given as the source filed them. The rule behind the calls is not given here.

Regarding `C[C@H]1O[C@@H](n2cnc3c(N)nc(F)nc32)[C@H](O)[C@H]1OCP(=O)([O-])[O-].[Na+].[Na+]`, the Activity in experiment [1] came to 19.1%; in experiment [2], 3.2%; in experiment [5], 31.49%; in experiment [6], 26.15%; in [7], 14.5%; in experiment [12] it was 18.8%. The Activity came out at 13% in experiment [15], 20.27% in experiment [16], 16% in experiment [17] and 5.1% in [21]. In [3], the inhibition result is “Active”. Also, in experiment [4], the IC50 came out at 6.62 µM. Moreover, the outcome in experiment [8], in experiment [9] and in experiment [18] was inactive. Further, the outcome in experiment [10], in experiment [11], in experiment [13], in [14], in [20] and in experiment [22] was Active. Besides, the “Ratio IC50” value in experiment [19] was 41.

The IC50 is the midpoint of a concentration-inhibition curve.

For the origin of these results see ChEMBL document CHEMBL4837218, “Synthesis and in vitro antitumour activity of 4(R)-methyl-3-O-phosphonomethyl-α-l-threose nucleosides” (Eur J Med Chem, 2021).
